Test results taken from ChEMBL document CHEMBL3526073, “Hydralazine as a selective probe inactivator of aldehyde oxidase in human hepatocytes: estimation of the contribution of aldehyde oxidase to metabolic clearance” (Drug Metab Dispos, 2012).

Legend:
CYP2C19 [1] = target: T1, CYP2C19 (Homo sapiens, UniProt P33261); assay: Inhibition of CYP2C19 in human liver microsomes assessed as residual activity using S-mephenytoin as substrate at 50 uM relative to control; details: probe S-mephenytoin
CYP2C8 [2] = target: T2, CYP2C8 (Homo sapiens, UniProt P10632); assay: in vitro; details: liver microsomes, probe paclitaxel
T2 sequence (P10632 whole entry): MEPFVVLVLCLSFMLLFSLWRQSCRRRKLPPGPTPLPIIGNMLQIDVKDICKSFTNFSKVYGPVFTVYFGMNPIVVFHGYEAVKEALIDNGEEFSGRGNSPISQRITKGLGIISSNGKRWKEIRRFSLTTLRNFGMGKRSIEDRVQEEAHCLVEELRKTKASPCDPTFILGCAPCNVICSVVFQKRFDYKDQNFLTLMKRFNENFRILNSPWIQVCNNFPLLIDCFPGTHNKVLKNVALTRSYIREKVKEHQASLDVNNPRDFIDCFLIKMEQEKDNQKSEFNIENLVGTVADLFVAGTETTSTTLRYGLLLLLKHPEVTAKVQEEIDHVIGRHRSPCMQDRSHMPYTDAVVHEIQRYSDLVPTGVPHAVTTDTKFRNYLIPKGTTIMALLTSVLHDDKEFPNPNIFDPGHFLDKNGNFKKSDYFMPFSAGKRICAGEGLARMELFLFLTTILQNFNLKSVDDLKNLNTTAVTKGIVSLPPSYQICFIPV

CYP3A [3] = target: T3, CYP3A (Homo sapiens, UniProt P08684+P20815+P24462+Q9HB55); assay: Inhibition of CYP3A in human liver microsomes assessed as residual activity using midazolam as substrate at 50 uM relative to control; details: probe midazolam
CYP2C9 [4] = target: T4, CYP2C9 (Homo sapiens, UniProt P11712); assay: in vitro; details: liver microsomes, probe diclofenac
T4 sequence (P11712 whole entry): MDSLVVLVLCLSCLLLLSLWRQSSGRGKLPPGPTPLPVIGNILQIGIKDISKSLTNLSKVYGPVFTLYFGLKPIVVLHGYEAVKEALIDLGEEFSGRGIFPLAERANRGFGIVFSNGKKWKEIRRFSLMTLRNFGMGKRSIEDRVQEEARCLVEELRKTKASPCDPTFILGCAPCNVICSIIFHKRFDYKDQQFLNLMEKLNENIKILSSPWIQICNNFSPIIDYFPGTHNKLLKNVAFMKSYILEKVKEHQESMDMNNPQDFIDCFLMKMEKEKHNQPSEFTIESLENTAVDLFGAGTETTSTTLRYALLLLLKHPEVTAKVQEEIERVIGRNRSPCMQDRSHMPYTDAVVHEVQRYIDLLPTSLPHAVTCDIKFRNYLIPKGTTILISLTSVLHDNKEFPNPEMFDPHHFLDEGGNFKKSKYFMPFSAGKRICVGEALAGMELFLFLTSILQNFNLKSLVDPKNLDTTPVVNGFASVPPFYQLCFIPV

CYP2C8 [5] = target: T2, CYP2C8; assay: Inhibition of CYP2C8 in human liver microsomes assessed as residual activity using paclitaxel as substrate at 50 uM relative to control; details: probe paclitaxel
CYP2D6 [6] = target: T5, CYP2D6 (Homo sapiens, UniProt P10635); assay: in vitro; details: liver microsomes, probe dextromethorphan
T5 sequence (P10635 whole entry): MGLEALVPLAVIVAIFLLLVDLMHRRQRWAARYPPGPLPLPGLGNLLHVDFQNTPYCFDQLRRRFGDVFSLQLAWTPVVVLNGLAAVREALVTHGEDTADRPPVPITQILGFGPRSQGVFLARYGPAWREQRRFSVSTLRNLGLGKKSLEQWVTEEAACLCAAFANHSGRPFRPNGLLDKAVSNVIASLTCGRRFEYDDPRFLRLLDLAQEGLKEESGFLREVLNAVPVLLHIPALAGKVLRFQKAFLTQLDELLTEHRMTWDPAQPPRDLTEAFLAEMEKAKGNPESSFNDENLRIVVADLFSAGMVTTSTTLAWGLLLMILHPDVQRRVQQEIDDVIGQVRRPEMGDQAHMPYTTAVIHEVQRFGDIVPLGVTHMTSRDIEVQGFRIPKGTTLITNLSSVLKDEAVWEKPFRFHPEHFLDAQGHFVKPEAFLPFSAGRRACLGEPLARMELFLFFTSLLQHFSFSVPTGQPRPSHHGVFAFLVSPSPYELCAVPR

CYP1A2 [7] = target: T6, CYP1A2 (Homo sapiens, UniProt P05177); assay: Inhibition of CYP1A2 in human liver microsomes assessed as residual activity using phenacetin as substrate at 50 uM relative to control; details: probe phenacetin
T6 sequence (P05177 whole entry): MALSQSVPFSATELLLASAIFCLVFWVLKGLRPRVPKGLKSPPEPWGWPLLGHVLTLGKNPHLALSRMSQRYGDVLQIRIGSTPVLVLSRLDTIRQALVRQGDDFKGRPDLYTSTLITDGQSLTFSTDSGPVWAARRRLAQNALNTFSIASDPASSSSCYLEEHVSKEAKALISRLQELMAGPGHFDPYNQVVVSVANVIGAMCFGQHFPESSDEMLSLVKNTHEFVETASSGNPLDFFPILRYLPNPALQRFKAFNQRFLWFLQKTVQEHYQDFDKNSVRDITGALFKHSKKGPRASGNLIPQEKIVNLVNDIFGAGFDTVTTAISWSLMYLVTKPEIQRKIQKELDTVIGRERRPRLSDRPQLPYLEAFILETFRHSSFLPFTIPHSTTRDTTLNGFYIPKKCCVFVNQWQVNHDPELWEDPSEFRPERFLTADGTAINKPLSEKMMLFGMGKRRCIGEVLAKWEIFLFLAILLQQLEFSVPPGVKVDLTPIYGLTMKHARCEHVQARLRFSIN

CYP3A [8] = target: T3, CYP3A; assay: in vitro; details: liver microsomes, probe midazolam
CYP2C9 [9] = target: T4, CYP2C9; assay: Inhibition of CYP2C9 in human liver microsomes assessed as residual activity using diclofenac as substrate at 50 uM relative to control; details: probe diclofenac
CYP2C19 [10] = target: T1, CYP2C19; assay: in vitro; details: liver microsomes, probe S-mephenytoin
CYP1A2 [11] = target: T6, CYP1A2; assay: in vitro; details: liver microsomes, probe phenacetin
CYP2D6 [12] = target: T5, CYP2D6; assay: Inhibition of CYP2D6 in human liver microsomes assessed as residual activity using dextromethorphan as substrate at 50 uM relative to control; details: probe dextromethorphan
Aldehyde oxidase [13] = target: T7, Aldehyde oxidase (Homo sapiens, UniProt Q06278); details: hepatocytes, 2 h, 10 µM
T7 sequence (Q06278 whole entry): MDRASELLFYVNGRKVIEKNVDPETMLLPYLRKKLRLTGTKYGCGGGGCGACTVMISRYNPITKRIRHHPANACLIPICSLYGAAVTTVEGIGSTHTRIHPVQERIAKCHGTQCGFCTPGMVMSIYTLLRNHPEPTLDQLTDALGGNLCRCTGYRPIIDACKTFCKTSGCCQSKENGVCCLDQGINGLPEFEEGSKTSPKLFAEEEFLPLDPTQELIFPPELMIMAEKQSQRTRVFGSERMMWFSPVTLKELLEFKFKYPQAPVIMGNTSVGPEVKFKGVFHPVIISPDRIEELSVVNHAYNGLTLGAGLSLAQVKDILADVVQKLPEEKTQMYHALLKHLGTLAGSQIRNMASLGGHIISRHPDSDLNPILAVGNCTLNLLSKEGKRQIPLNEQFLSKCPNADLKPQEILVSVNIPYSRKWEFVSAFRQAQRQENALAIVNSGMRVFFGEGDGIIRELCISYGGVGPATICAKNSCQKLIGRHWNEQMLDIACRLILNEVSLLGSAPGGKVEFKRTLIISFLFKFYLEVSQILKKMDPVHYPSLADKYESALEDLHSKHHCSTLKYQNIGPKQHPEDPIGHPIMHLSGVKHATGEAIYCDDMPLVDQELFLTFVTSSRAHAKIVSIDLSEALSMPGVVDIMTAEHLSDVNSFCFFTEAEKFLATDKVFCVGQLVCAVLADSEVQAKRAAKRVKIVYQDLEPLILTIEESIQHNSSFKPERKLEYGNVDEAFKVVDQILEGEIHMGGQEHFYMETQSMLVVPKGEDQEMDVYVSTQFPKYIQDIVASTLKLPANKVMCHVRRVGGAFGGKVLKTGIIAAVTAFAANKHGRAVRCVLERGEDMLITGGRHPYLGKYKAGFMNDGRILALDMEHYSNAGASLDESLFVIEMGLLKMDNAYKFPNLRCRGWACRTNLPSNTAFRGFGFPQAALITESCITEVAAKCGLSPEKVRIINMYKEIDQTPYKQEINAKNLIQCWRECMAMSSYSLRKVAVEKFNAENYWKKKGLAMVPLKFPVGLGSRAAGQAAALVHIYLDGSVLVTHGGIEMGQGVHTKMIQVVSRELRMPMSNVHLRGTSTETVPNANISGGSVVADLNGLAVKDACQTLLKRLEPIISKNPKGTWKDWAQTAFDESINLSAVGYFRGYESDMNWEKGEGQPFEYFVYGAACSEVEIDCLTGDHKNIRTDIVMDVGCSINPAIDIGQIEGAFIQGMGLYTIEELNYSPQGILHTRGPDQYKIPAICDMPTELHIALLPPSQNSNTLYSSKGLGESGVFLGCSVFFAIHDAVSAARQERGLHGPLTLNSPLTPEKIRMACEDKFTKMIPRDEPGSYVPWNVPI

Aldehyde oxidase [14] = target: T7, Aldehyde oxidase; details: hepatocytes, 2 h, 10 µM; remark: listed apart in the source
[15] = Drug metabolism in cryopreserved human hepatocytes assessed as CYP450-mediated formation of desethylzaleplon at 20 uM after 30 mins by LC-MS/MS analysis; format: ADME, cell-based, Hepatocyte; details: 0.5 h
In short: (§1)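 Pooled cryopreserved human hepatocytes (five-donor pool, viability >80%) in Williams E medium, preincubated 30 min at 37°C under O2/CO2 (95/5). Zaleplon 20 μM final, with hydralazine 0–200 μM or 1-aminobenzotriazole 0–1.5 mM co-added, incubated 30 min. Reaction stopped with cold acetonitrile containing internal standard. Oxozaleplon (AO product) and desethylzaleplon (CYP product) measured by LC-MS/MS and expressed as percent of control.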

Aldehyde oxidase [16] = target: T7, Aldehyde oxidase; assay: Drug metabolism in cryopreserved human hepatocytes assessed as aldehyde oxidase-mediated formation of oxozaleplon at 20 uM after 30 mins by LC-MS/MS analysis in presence of 1.5 mM of 1-aminobenzotriazole; format: ADME, cell-based, Hepatocyte; details: 0.5 h; in short: as §1
Aldehyde oxidase [17] = target: T7, Aldehyde oxidase; assay: Drug metabolism in cryopreserved human hepatocytes assessed as aldehyde oxidase-mediated formation of oxozaleplon at 20 uM after 30 mins by LC-MS/MS analysis; format: ADME, cell-based, Hepatocyte; details: 0.5 h; in short: as §1
Aldehyde oxidase [18] = target: T7, Aldehyde oxidase; assay: Inhibition of aldehyde oxidase in human liver cytosol assessed as production of oxozoniporide
[19] = Drug metabolism in cryopreserved human hepatocytes assessed as CYP450-mediated formation of desethylzaleplon at 20 uM after 30 mins by LC-MS/MS analysis in presence of 25 uM of hydralazine; format: ADME, cell-based, Hepatocyte; details: 0.5 h; in short: as §1
[20] = Drug metabolism in cryopreserved human hepatocytes assessed as CYP450-mediated formation of desethylzaleplon at 20 uM after 30 mins by LC-MS/MS analysis in presence of 50 uM hydralazine; format: ADME, cell-based, Hepatocyte; details: 0.5 h; in short: as §1
Aldehyde oxidase [21] = target: T7, Aldehyde oxidase; assay: Drug metabolism in cryopreserved human hepatocytes assessed as aldehyde oxidase-mediated formation of oxozaleplon at 50 uM after 30 mins by LC-MS/MS analysis; format: ADME, cell-based, Hepatocyte; details: 0.5 h
[22] = Drug metabolism in cryopreserved human hepatocytes assessed as CYP450-mediated formation of desethylzaleplon at 50 uM after 30 mins by LC-MS/MS analysis; format: ADME, cell-based, Hepatocyte; details: 0.5 h
[23] = Drug level in cryopreserved human hepatocytes assessed as CYP450-mediated metabolite formation treated with 20 uM of zaleplon after 30 mins by LC-MS/MS analysis; format: ADME, cell-based, Hepatocyte; details: 0.5 h; in short: as §1

T1 sequence (P33261 whole entry): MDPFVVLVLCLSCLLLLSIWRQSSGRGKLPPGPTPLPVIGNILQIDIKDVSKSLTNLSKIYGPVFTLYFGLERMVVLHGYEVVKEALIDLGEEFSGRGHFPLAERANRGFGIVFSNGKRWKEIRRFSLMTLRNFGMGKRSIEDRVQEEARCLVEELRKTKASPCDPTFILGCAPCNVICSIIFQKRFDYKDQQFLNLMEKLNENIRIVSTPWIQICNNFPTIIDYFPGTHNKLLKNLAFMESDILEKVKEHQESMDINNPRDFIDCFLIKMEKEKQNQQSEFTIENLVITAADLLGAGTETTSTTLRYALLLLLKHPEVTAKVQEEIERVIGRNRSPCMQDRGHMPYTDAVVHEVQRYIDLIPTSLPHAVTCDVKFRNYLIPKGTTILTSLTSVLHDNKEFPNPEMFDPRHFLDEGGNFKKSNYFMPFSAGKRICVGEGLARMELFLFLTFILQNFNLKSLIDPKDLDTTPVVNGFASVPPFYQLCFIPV

What does the source list for `NNc1nncc2ccccc12` [HYDRALAZINE]?
activity at 50 µM (CYP2C19 [1]): 90%; activity at 25 µM (CYP2C8 [2]): 108%; activity at 50 µM (CYP3A [3]): 76%; activity at 25 µM (CYP2C9 [4]): 105%; activity at 50 µM (CYP2C8 [5]): 95%; activity at 25 µM (CYP2D6 [6]): 92%; activity at 50 µM (CYP1A2 [7]): 89%; activity at 25 µM (CYP3A [8]): 98%; activity at 50 µM (CYP2C9 [9]): 95%; activity at 25 µM (CYP2C19 [10]): 103%; activity at 25 µM (CYP1A2 [11]): 100%; activity at 50 µM (CYP2D6 [12]): 77%

With `N=C(N)NC(=O)c1cnn(-c2cccc3ncccc23)c1C1CC1` [ZONIPORIDE] as the compound, how does the Fm (Aldehyde oxidase [13]) read?
Its Fm is 0.55.

What about the Fm (Aldehyde oxidase [14]) of the same compound?
The Fm was 0.64.

What does the source list for `Cc1ncc2n1-c1ccc(Cl)cc1C(c1ccccc1F)=NC2` [MIDAZOLAM]?
Fm (Aldehyde oxidase [13]): 0.05; Fm (Aldehyde oxidase [14]): 0.08

For `CCN(C(C)=O)c1cccc(-c2ccnc3c(C#N)cnn23)c1` [ZALEPLON], which Drug metabolism [15] is on record?
Its Drug metabolism is “metabolite_detected”.

And the Drug metabolism (Aldehyde oxidase [16])?
Its Drug metabolism is “metabolite_detected”.

What about the Fm (Aldehyde oxidase [13]) of the same compound?
The Fm was 0.56.

What about the Drug metabolism (Aldehyde oxidase [17]) of the same compound?
The Drug metabolism was “metabolite_detected”.

And the Ki (Aldehyde oxidase [18])?
The Ki was 83 µM.

And the kinact (Aldehyde oxidase [18]; human, liver cytosol)?
Its kinact is 0.00105 s⁻¹.

And the Drug metabolism [19]?
Its Drug metabolism is “metabolite_detected”.

What about the Drug metabolism [20] of the same compound?
The Drug metabolism was “metabolite_not_detected”.

What about the Fm (Aldehyde oxidase [14]) of the same compound?
The Fm was 0.7.

For `CC[C@H]1OC(=O)[C@H](C)C(=O)[C@H](C)[C@@H](O[C@@H]2O[C@H](C)C[C@H](N(C)C)[C@H]2O)[C@](C)(OC)C[C@@H](C)C(=O)[C@H](C)[C@H]2N(C3CN([C@H](C)c4ccnc5ncccc45)C3)C(=O)O[C@]12C`, which Fm (Aldehyde oxidase [13]) is on record?
Its Fm is 0.61.

Which Fm (Aldehyde oxidase [13]) does the source give for `COc1ccc2c(c1)[C@]13CCCC[C@@H]1[C@H](C2)N(C)CC3` [DEXTROMETHORPHAN] here?
Its Fm is 0.39.

Which Fm (Aldehyde oxidase [13]) does the source give for `Nc1nc(OCc2ccccc2)c2[nH]cnc2n1` [6-O-BENZYLGUANINE] here?
The Fm was 0.83.

For `CCNC(=O)OC1CCN(c2nncc3cc(OC)c(OC)cc23)CC1` [CARBAZERAN], which Fm (Aldehyde oxidase [13]) is on record?
Its Fm is 0.55.

What about the Fm (Aldehyde oxidase [14]) of the same compound?
The Fm was 0.49.

What does the source list for `CN(C)CCNC(=O)c1cccc2cc3ccccc3nc12`?
Fm (Aldehyde oxidase [13]): 0.76; Fm (Aldehyde oxidase [14]): 0.53

What does the source list for `CCN(C(C)=O)c1cccc(-c2cc(=O)[nH]c3c(C#N)cnn23)c1`?
Drug metabolism (Aldehyde oxidase [21]): metabolite_not_detected; Drug metabolism [22]: metabolite_not_detected

Which Drug metabolism [23] does the source give for `CC(=O)Nc1cccc(-c2ccnc3c(C#N)cnn23)c1` here?
The Drug metabolism was “metabolite_detected”.
